The source of these data is ChEMBL document CHEMBL1147285, “A mammalian cell agar-diffusion assay for the detection of toxic compounds” (J Nat Prod, 1989).

In assay [1] the test system is HT-29. The experiment in a line: Antiproliferative activity against human HT-29 cells after 96 hrs by MTT assay. Format: functional, cell-based. The following applies: HT-29, 96 h. (Tetrazolium assays rely on reduction of a dye to a coloured formazan, in cell work by metabolically active cells.)
The subject of assay [2] is HT-29. Nature of the assay: Antiproliferative activity against human HT-29 cells at 1 ug after 48 hrs by two-layer agar-diffusion method. Format: functional. The following applies: read-out: IZ. In outline:
(§1)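 Compound (0.01-10 µg) spotted on Si gel pieces, air-dried, placed face down on 1.5% Noble agar in PBS-growth medium (20:80) for 60 min diffusion. After removal, cells (2 X 10^6/ml) in 0.3% low-temperature agarose overlaid; 48 h incubation. Cytotoxic zones shown by MTT (5 mg/ml in growth medium) over agarose; absence of zone scored as not detected.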
On the technique in general: Agar diffusion results depend on both activity and mobility in agar.

In assay [3] the test system is HT-29. Nature of the assay: Antiproliferative activity against human HT-29 cells at 0.1 ug after 48 hrs by two-layer agar-diffusion method. Format: functional. The conditions noted are these: for zone of inhibition at 0.1 µg/disc: read-out: IZ. In outline:
as §1

Assay [4] has as its system HT-29. The experiment in a line: Antiproliferative activity against human HT-29 cells at 0.01 ug after 48 hrs by two-layer agar-diffusion method. Format: functional. The essentials:
as §1

For assay [5], the system named is P388. Nature of the assay: Antiproliferative activity against mouse P388 cells after 48 hrs by MTT assay. It is filed as functional, cell-based. The conditions noted are these: P388, 48 h. The essentials: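 Uncloned P-388 in RPMI 1640 + 10% horse serum, gentamicin 50 µg/ml; 200-µl cultures at 1 X 10' cells/ml with or without drug, 48 h exposure. MTT (5 mg/ml in medium, 75 µl) added for 90 min, formazan read at 570 nm; absorbance normalized to untreated wells; IC50 by linear regression of logit-transformed data.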

In assay [6] the test system is P388. The experiment in a line: Antiproliferative activity against mouse P388 cells at 1 ug after 48 hrs by two-layer agar-diffusion method. It is filed as functional. The following applies: read-out: IZ. The essentials:
as §1

Assay [7] relates to P388. The experiment in a line: Antiproliferative activity against mouse P388 cells at 0.1 ug after 48 hrs by two-layer agar-diffusion method. It is filed as functional. The conditions noted are these: read-out: IZ. In outline:
as §1

Assay [8] has as its system P388. Nature of the assay: Antiproliferative activity against mouse P388 cells at 0.01 ug after 48 hrs by two-layer agar-diffusion method. Format: functional. The conditions noted are these: for zone of inhibition at 0.01 µg/disc: read-out: IZ. In outline:
as §1

The source made the active and inactive calls. The calls are words filed in the database; no cut-off is given here. Where only a bound is given, the exact number is not on record here.

Broadly, the IC50 is the concentration needed to halve the response being measured. Low readings indicate greater potency, high ones weaker potency. As to `Nc1ncn([C@@H]2O[C@H](CO)[C@@H](O)[C@H]2O)c(=O)n1` [AZACITIDINE], the concentration for half-maximal inhibition (IC50) in the assay on HT-29 [1] stood at 3800 nM; in the assay with P388 [5], 5000 nM. For the same molecule, the zone of inhibition at 1 µg/disc with HT-29 [2] is 20 mm; in the assay with P388 [6] it was 30 mm. Also, the result with HT-29 [3], with HT-29 [4] and with P388 [8] was inactive. Besides, the zone of inhibition at 0.1 µg/disc in the assay with P388 [7] came to 12.5 mm.
Regarding `COc1cc2c(c(OC)c1OC)-c1ccc(OC)c(=O)cc1[C@@H](NC(C)=O)CC2` [COLCHICINE], the zone of inhibition at 1 µg/disc in the assay with HT-29 [2] and with P388 [6] was more than 40 mm each time. For the same molecule, the zone of inhibition at 0.1 µg/disc in the assay with HT-29 [3] and in the assay with P388 [7] was 40 mm in each case. In addition, the zone of inhibition at 0.01 µg/disc in the assay on HT-29 [4] (read-out: IZ) turned out to be 25 mm; in the assay with P388 [8] it was 17.5 mm. In the assay with P388 [5], this molecule came in with a concentration for half-maximal inhibition (IC50) of 24 nM.
As for `COc1cccc2c1C(=O)c1c(O)c3c(c(O)c1C2=O)C[C@@](O)(C(C)=O)C[C@@H]3O[C@H]1C[C@H](N)[C@H](O)[C@H](C)O1` [DAUNORUBICIN], the IC50 with HT-29 [1] stood at 133 nM; in the assay with P388 [5], 28 nM. The zone of inhibition at 1 µg/disc turned out to be 5 mm in the assay on HT-29 [2] and 20 mm with P388 [6]. The outcome in the assay with HT-29 [3] and in the assay with HT-29 [4] was inactive. In addition, the zone of inhibition at 0.1 µg/disc with P388 [7] was 12.5 mm. Also, the zone of inhibition at 0.01 µg/disc with P388 [8] was 10 mm.
In the case of `COc1cccc2c1C(=O)c1c(O)c3c(c(O)c1C2=O)C[C@@](O)(C(=O)CO)C[C@@H]3O[C@H]1C[C@H](N)[C@H](O)[C@H](C)O1` [DOXORUBICIN], the values for the concentration for half-maximal inhibition (IC50) in the assay on HT-29 [1] and in the assay with P388 [5] were 37 nM and 74 nM, respectively. The values for the zone of inhibition at 1 µg/disc with HT-29 [2] and in the assay on P388 [6] were 5 mm and 25 mm, respectively. Moreover, the outcome in the assay on HT-29 [3] and in the assay on HT-29 [4] was inactive. In addition, the zone of inhibition at 0.1 µg/disc in the assay on P388 [7] stood at 17.5 mm. For the same molecule, in the assay on P388 [8], the zone of inhibition at 0.01 µg/disc is 5 mm.
`CC[C@H]1CN2CCc3cc(OC)c(OC)cc3[C@@H]2C[C@@H]1C[C@H]1NCCc2cc(OC)c(OC)cc21` [EMETINE]: the half-maximal inhibitory concentration (IC50) was 33 nM in the assay with HT-29 [1] and 7 nM in the assay on P388 [5]. For the same molecule, the zone of inhibition at 1 µg/disc with HT-29 [2] was 35 mm; in the assay with P388 [6], more than 40 mm. Also, the figures for the zone of inhibition at 0.1 µg/disc in the assay with HT-29 [3] and in the assay with P388 [7] were 25 mm and 40 mm, respectively. Moreover, in the assay on HT-29 [4], the result was inactive. For the same molecule, the zone of inhibition at 0.01 µg/disc with P388 [8] was determined as 20 mm.
For `CO[C@@]12[C@H](COC(N)=O)C3=C(C(=O)C(C)=C(N)C3=O)N1C[C@@H]1N[C@@H]12` [MITOMYCIN], the IC50 with HT-29 [1] was 99 nM; in the assay on P388 [5], 3000 nM. Further, the zone of inhibition at 1 µg/disc in the assay on HT-29 [2] came out at 10 mm; with P388 [6], 25 mm. Besides, the result with HT-29 [3], with HT-29 [4] and in the assay on P388 [8] was inactive. The zone of inhibition at 0.1 µg/disc in the assay with P388 [7] stood at 5 mm.
In the case of `CO[C@H](C(=O)[C@@H](O)[C@@H](C)O)[C@@H]1Cc2cc3cc(O[C@H]4C[C@@H](O[C@@H]5C[C@@H](O)[C@H](O)[C@@H](C)O5)[C@H](O)[C@@H](C)O4)c(C)c(O)c3c(O)c2C(=O)[C@H]1O[C@H]1C[C@@H](O[C@@H]2C[C@@H](O)[C@@H](O[C@@H]3C[C@](C)(O)[C@H](O)[C@@H](C)O3)[C@@H](C)O2)[C@H](O)[C@@H](C)O1` [PLICAMYCIN], the IC50 was determined as 33 nM in the assay on HT-29 [1] and 111 nM in the assay with P388 [5]. Also, the zone of inhibition at 1 µg/disc with HT-29 [2] was determined as 25 mm; in the assay on P388 [6], 30 mm. In addition, the zone of inhibition at 0.1 µg/disc in the assay with HT-29 [3] and in the assay on P388 [7] was 15 mm each time. In addition, the result in the assay with HT-29 [4] and with P388 [8] was inactive.
